Tests used:
Plasma clearance in rat = details: in vivo
[1] = Per oral administration of 5 mg/Kg of dose required for measuring Area under concentration of curve in rat; type: ADME; details: in vivo
Method in brief: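 Rats (n=2) received 5 mg/kg in 5% DMSO/95% PEG400. Plasma exposure is reported as AUC in h ng mL−1.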

[2] = Lipophilicity of the compound measured as CHI LogD by HPLC; type: physicochemical
[3] = Volume of distribution in rat; type: ADME, organism-based; details: in vivo, read-out: Vdss
[4] = Half life in rat; type: ADME; details: in vivo
Oxytocin receptor = molecular target: T1, Oxytocin receptor (Homo sapiens, UniProt P30559); assay: Displacement of [3H]oxytocin from human Oxytocin receptor
T1 sequence (P30559 whole entry): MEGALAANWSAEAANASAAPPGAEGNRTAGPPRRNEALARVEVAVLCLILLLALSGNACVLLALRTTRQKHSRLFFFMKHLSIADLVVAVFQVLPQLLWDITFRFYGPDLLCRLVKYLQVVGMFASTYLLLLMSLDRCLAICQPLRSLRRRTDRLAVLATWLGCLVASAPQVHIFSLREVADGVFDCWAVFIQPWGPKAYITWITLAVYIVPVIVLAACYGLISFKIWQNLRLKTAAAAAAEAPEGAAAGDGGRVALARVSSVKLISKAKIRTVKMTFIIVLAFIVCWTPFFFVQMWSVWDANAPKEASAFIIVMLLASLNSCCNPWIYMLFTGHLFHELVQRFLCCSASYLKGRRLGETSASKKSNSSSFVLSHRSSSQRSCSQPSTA

[5] = Bioavailability in rat; type: ADME, organism-based; details: in vivo
[6] = Per oral administration of 0.6 mg/Kg of dose required for measuring Area under concentration of curve in dog; type: ADME, Canis lupus familiaris; details: in vivo
Method in brief: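 Dogs (n=1) received 0.6 mg/kg in either 5% DMSO/95% PEG400 or 5% DMSO/95% labrafil. Exposure is given as plasma AUC in h ng mL−1.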

[7] = Bioavailability in dog; type: ADME, organism-based, Canis lupus familiaris; details: in vivo
[8] = Volume of distribution in dog; type: ADME, organism-based, Canis lupus familiaris; details: in vivo, read-out: Vdss
Plasma clearance in dog = details: in vivo
Vasopressin V2 receptor = Vasopressin V2 receptor (Homo sapiens, UniProt P30518); assay: Displacement of [3H]oxytocin from human V2 vasopressin receptor
Chain of Vasopressin V2 receptor (P30518 whole entry): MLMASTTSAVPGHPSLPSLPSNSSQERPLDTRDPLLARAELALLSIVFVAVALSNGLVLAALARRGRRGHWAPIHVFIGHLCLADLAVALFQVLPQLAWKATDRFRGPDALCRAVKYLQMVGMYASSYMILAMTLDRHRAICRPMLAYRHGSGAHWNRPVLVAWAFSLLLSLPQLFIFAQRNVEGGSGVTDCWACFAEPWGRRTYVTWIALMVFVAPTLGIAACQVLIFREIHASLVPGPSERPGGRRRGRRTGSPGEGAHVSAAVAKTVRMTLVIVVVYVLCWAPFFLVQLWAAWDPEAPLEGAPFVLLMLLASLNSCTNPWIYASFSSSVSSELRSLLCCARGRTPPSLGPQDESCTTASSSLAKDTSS

Vasopressin V1b receptor = molecular target: T2, Vasopressin V1b receptor (Homo sapiens, UniProt P47901); assay: Displacement of [3H]vasopressin from human V1b vasopressin receptor
T2 sequence (P47901 whole entry): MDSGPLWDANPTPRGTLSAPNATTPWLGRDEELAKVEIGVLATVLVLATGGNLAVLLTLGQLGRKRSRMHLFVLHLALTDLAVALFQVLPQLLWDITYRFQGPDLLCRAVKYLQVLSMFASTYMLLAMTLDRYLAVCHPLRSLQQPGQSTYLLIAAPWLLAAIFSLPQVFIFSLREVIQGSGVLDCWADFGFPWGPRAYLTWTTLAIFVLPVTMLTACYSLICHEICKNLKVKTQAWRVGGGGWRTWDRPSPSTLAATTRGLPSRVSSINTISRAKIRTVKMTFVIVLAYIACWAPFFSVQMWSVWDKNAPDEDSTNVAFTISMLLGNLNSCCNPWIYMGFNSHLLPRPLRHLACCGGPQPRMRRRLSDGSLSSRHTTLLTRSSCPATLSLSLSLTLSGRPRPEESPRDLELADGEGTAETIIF

[9] = Per oral administration of 5 mg/Kg of dose required for measuring Area under concentration of curve in dog; type: ADME, Canis lupus familiaris; details: in vivo
Vasopressin V1a receptor = Vasopressin V1a receptor (Homo sapiens, UniProt P37288); assay: Displacement of [3H]vasopressin from human V1a vasopressin receptor
Chain of Vasopressin V1a receptor (P37288 whole entry): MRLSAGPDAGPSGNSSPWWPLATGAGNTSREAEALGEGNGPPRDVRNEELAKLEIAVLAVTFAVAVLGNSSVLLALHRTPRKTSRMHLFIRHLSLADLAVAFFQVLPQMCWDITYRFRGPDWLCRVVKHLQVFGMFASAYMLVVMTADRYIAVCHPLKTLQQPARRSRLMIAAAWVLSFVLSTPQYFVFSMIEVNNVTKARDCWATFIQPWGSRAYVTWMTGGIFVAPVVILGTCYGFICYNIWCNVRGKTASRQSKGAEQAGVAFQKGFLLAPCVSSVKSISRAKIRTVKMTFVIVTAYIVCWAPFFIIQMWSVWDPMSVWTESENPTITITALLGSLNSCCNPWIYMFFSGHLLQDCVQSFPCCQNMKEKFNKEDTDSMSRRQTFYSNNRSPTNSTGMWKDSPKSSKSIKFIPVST

[10] = Per oral administration of 0.6 mg/Kg of dose required for measuring Area under concentration of curve in dog; details: in vivo

Compound	AUC [1] [ng·h/mL]	chromatographic logD [2]	Ki (Oxytocin receptor) [nM]	also measured
CC(C)C[C@@H]1C(=O)N[C@H](C2Cc3ccccc3C2)C(=O)N1[C@@H](C(=O)NC(C)C)c1ccccc1	114	3.2	3.98	CL (Plasma clearance in rat): 29 mL/min/kg; Vd [3]: 0.8 L/kg; half-life [4]: 60 min; bioavailability [5]: 5%
CC(=O)Nc1cccc([C@H](C(=O)NC(C)(C)C)N2C(=O)[C@@H](C3Cc4ccccc4C3)NC(=O)[C@H]2CC(C)C)c1	–	–	6.31	–
COc1ccc([C@H](C(=O)NC(C)(C)C)N2C(=O)[C@@H](C3Cc4ccccc4C3)NC(=O)[C@H]2CC(C)C)cc1	101	3.4	2.51	–
CC(C)C[C@@H]1C(=O)N[C@H](C2Cc3ccccc3C2)C(=O)N1[C@H](C(=O)NC(C)C)c1ccc(N(C)C)cc1	–	–	25.1	–
CC(=O)Nc1ccc([C@@H](C(=O)NC(C)C)N2C(=O)[C@@H](C3Cc4ccccc4C3)NC(=O)[C@H]2CC(C)C)cc1	–	–	126	–
CC(C)C[C@@H]1C(=O)N[C@H](C2Cc3ccccc3C2)C(=O)N1[C@@H](C(=O)NC(C)(C)C)c1ccccc1	–	–	5.01	–
CC(C)C[C@@H]1C(=O)N[C@H](C2Cc3ccccc3C2)C(=O)N1[C@H](C(=O)NC(C)C)c1ccc(S(C)(=O)=O)cc1	–	–	100	–
C=CCN1C(=O)[C@@H](CC(C)C)N([C@@H](C(=O)NC(C)C)c2ccccc2)C(=O)[C@H]1C1Cc2ccccc2C1	–	–	63.1	–
CC(C)C[C@@H]1C(=O)N[C@H](C2Cc3ccccc3C2)C(=O)N1[C@@H](C(=O)N(C)C(C)C)c1ccccc1	–	–	3.98	–
COc1ccc([C@@H](C(=O)NC(C)(C)C)N2C(=O)[C@@H](C3Cc4ccccc4C3)NC(=O)[C@H]2CC(C)C)cc1	–	–	39.8	–
CC(C)C[C@@H]1C(=O)N[C@H](C2Cc3ccccc3C2)C(=O)N1[C@H](C(=O)NC(C)C)c1ccc(F)cc1	–	–	100	–
CC(C)C[C@@H]1C(=O)N[C@H](C2Cc3ccccc3C2)C(=O)N1[C@@H](C(=O)NC(C)C)c1ccc(C(F)(F)F)cc1	280	3.7	5.01	–
c1ccc2c(c1)CNCO2	–	–	2	–
CC(C)C[C@@H]1C(=O)N[C@H](C2Cc3ccccc3C2)C(=O)N1[C@H](C(=O)NC(C)(C)C)c1ccc(Cl)cc1	–	–	158	–
CC(C)C[C@@H]1C(=O)N[C@H](C2Cc3ccccc3C2)C(=O)N1[C@@H](C(=O)NC(C)C)c1ccc(C(N)=O)cc1	44	1.8	31.6	–
CC(C)C[C@@H]1C(=O)N[C@H](C2Cc3ccccc3C2)C(=O)N1[C@@H](C(=O)NC(C)(C)C)c1ccc(N2CCN(C)CC2)cc1	–	–	25.1	–
CC(C)C[C@@H]1C(=O)N[C@H](C2Cc3ccccc3C2)C(=O)N1[C@H](C(=O)NC(C)(C)C)c1ccc(OC(F)(F)F)cc1	–	–	158	–

Compound	AUC [1] [ng·h/mL]	chromatographic logD [2]	Ki (Oxytocin receptor) [nM]	also measured
CC(C)C[C@@H]1C(=O)N[C@H](C2Cc3ccccc3C2)C(=O)N1[C@@H](C(=O)NC(C)C)c1ccc(F)cc1F	–	–	–	AUC [6]: 291 ng·h/mL; F [7]: 33%; Vd [8]: 1.2 L/kg; CL (Plasma clearance in dog): 11 mL/min/kg; Ki (Vasopressin V2 receptor): 631 nM; Ki (Vasopressin V1b receptor): > 6310 nM; AUC [9]: 121 ng·h/mL; Ki (Vasopressin V1a receptor): > 6310 nM
CC(=O)Nc1ccc([C@H](C(=O)NC(C)C)N2C(=O)[C@@H](C3Cc4ccccc4C3)NC(=O)[C@H]2CC(C)C)cc1	–	–	1.58	–
CC(C)C[C@@H]1C(=O)N[C@H](C2Cc3ccccc3C2)C(=O)N1[C@@H](C(=O)NC(C)C)c1ccc(F)cc1	421	3.2	3.98	CL (Plasma clearance in rat): 23 mL/min/kg; bioavailability [7]: 13%; Vd [8]: 0.8 L/kg; CL (Plasma clearance in dog): 5 mL/min/kg; Vd [3]: 0.8 L/kg; half-life [4]: 54 min; Ki (Vasopressin V2 receptor): > 1260 nM; AUC [10]: 259 ng·h/mL; Ki (Vasopressin V1b receptor): > 6310 nM; Ki (Vasopressin V1a receptor): > 6310 nM; bioavailability [5]: 13%
CC(C)C[C@@H]1C(=O)N[C@H](C2Cc3ccccc3C2)C(=O)N1[C@H](C(=O)NC(C)C)c1ccc(C(F)(F)F)cc1	–	–	79.4	–
CC(C)C[C@@H]1C(=O)N[C@H](C2Cc3ccccc3C2)C(=O)N1[C@@H](C(=O)NC(C)(C)C)c1ccc(Cl)cc1	95	4	2.51	CL (Plasma clearance in rat): 43 mL/min/kg; Vd [3]: 0.4 L/kg; half-life [4]: 42 min; bioavailability [5]: 2%
CC(C)C[C@@H]1C(=O)N[C@H](C2Cc3ccccc3C2)C(=O)N1[C@@H](C(=O)NC(C)C)c1ccc(N(C)C)cc1	287	3.4	3.16	CL (Plasma clearance in rat): 48 mL/min/kg; bioavailability [7]: 50%; Vd [8]: 1.7 L/kg; CL (Plasma clearance in dog): 15 mL/min/kg; Vd [3]: 2.3 L/kg; half-life [4]: 72 min; Ki (Vasopressin V2 receptor): > 79400 nM; AUC [10]: 335 ng·h/mL; Ki (Vasopressin V1b receptor): > 50100 nM; Ki (Vasopressin V1a receptor): > 39800 nM; bioavailability [5]: 5%
CC(C)C[C@@H]1C(=O)N[C@H](C2Cc3ccccc3C2)C(=O)N1[C@@H](C(=O)NC(C)(C)C)c1ccc(OC(F)(F)F)cc1	85	4.1	5.01	–
CC(C)C[C@@H]1C(=O)N[C@H](C2Cc3ccccc3C2)C(=O)N1[C@H](C(=O)NC(C)C)c1ccccc1	–	–	50.1	–
CC(C)C[C@@H]1C(=O)N[C@H](C2Cc3ccccc3C2)C(=O)N1[C@@H](C(=O)NC(C)(C)C)c1cccc(N2CCN(C)CC2)c1	–	–	158	–
CC(=O)Nc1ccc([C@H](C(=O)NC(C)(C)C)N2C(=O)[C@@H](C3Cc4ccccc4C3)NC(=O)[C@H]2CC(C)C)cc1	59	2.4	2	–
Cc1ccc([C@H](C(=O)NC(C)C)N2C(=O)[C@@H](C3Cc4ccccc4C3)NC(=O)[C@H]2CC(C)C)cc1	–	3.5	3.98	CL (Plasma clearance in rat): 37 mL/min/kg; Vd [3]: 0.6 L/kg; half-life [4]: 36 min
CC(C)C[C@@H]1CN[C@H](C2Cc3ccccc3C2)C(=O)N1[C@@H](C(=O)NC(C)C)c1ccccc1	–	–	316	–
CC(C)C[C@@H]1C(=O)N[C@H](C2Cc3ccccc3C2)C(=O)N1[C@H](C(=O)NC(C)(C)C)c1ccccc1	–	–	79.4	–
CC(C)C[C@@H]1C(=O)N[C@H](C2Cc3ccccc3C2)C(=O)N1[C@@H](C(=O)NC(C)C)c1ccc(S(C)(=O)=O)cc1	60	2.4	10	CL (Plasma clearance in rat): 21 mL/min/kg; Vd [3]: 0.7 L/kg; half-life [4]: 90 min; bioavailability [5]: 3%
Cc1ccc([C@@H](C(=O)NC(C)C)N2C(=O)[C@@H](C3Cc4ccccc4C3)NC(=O)[C@H]2CC(C)C)cc1	–	–	50.1	–
CC(C)C[C@@H]1C(=O)N[C@H](C2Cc3ccccc3C2)C(=O)N1[C@H](C(=O)NC(C)C)c1ccc(C(N)=O)cc1	–	–	158	–

Reference: ChEMBL document CHEMBL1140377, “2,5-diketopiperazines as potent, selective, and orally bioavailable oxytocin antagonists. 2. Synthesis, chirality, and pharmacokinetics” (J Med Chem, 2005)
